Shown are actives, neighbours in structure and some others; about 2.1% of the full set was active somewhere.
Runt-SMMHC FRET: blocks binding of human RUNX1 Runt domain to CBFb-SMMHC | Cerulean-Runt/Venus-CBFb-SMMHC FRET ratio 530/480, 1 h | inhibition, % at 20 µM | 0.74% of 220,000 active;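 active means mean inhibition across duplicate retests at 20 µM reaching about 50%, limit read from the data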;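 further: 0% = DMSO wells and 100% = wells with excess untagged CBFb-SMMHC; inhibitors lower the FRET ratio by blocking Runt binding to CBFb-SMMHC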
RanGTP-Impb inh: disruptors of Ran-importin-beta complex formation – biochemical, FRET, CFP-Ran, YFP-importin-beta, homogeneous, primary screen; cell-free CFP-Ran/YFP-importin-beta FRET ratio; inhibition, % (no concentration beside the values); 1.1% of 300,000 active; AID 2216;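 active means more than half of the replicate wells show a fall in the fluorescence ratio signal beyond about 16%, limit read from the data, passing the limit was not always enough; inconclusive means exactly half of the replicate wells pass the set limit; inactive means fewer than half of replicates pass the limit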;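 further: 0% = DMSO wells and 100% = Ran loaded with GDP instead of GTP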
Runt-CBFb FRET: inhibitors of human RUNX1 Runt domain binding to CBFb. Q01196+Q13951. Cerulean-Runt/Venus-CBFb FRET ratio 530/480, 1 h. inhibition, % at 20 µM. 0.46% of 220,000 active. AID 1496;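 active means inhibition over about 50% at 20 µM in the single-dose screen, limit read from the data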;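 further: 0% = DMSO wells and 100% = excess unlabeled CBFb competitor control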
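Doses: 20 µM compound in 1% DMSO | Material: Cerulean-labeled Runt domain protein | Amount: Each fluorescent fusion protein 100 nM | Schedule: Two 1 h room-temperature incubations shielded from light | Measured by: FRET fluorescence | Evaluation: Loss of energy transfer signal | Controls: Unlabeled CBFb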
zVAD death inh: blocks zVAD induced death of L929 cells; L929 zVAD necroptosis rescue, ATP luminescence, 24 h; with zVAD 60 µM; 0.38% of 220,000 active; AID 1377; viability rescue, % at 10 µM;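 active means activation, scaled between plate controls, above about 75%, limit read from the data; inactive means activation under that limit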;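 further: 0% = zVAD with DMSO and 100% = DMSO alone without zVAD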
Hck-Nef inh: human Hck-Nef kinase inhibition | P08631 | Recombinant Hck-YEEI plus Nef, Z-Lyte FRET kinase assay | inhibition, % at 20 µM | 0.68% of 220,000 active;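 active means Hck-Nef kinase inhibition above about 50%, limit read from the data; inactive means inhibition below that limit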;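 further: 0% = DMSO with Hck plus Nef and 100% = Hck alone without Nef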
Target sequence (P08631 whole entry, looked up): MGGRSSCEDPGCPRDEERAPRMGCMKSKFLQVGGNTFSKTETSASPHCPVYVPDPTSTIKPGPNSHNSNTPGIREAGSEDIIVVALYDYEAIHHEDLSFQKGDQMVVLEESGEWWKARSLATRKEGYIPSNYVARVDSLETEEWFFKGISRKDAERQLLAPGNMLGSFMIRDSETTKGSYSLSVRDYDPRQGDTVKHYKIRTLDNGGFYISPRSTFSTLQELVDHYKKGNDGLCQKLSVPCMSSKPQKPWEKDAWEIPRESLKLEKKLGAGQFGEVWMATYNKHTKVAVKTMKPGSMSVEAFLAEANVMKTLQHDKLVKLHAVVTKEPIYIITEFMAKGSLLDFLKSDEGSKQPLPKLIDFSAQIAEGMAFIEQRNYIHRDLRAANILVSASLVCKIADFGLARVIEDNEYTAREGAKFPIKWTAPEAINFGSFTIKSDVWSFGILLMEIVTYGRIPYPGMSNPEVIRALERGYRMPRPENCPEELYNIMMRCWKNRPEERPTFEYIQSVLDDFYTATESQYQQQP
TNF necrop inh: inhibitors of TNF-alpha induced necroptosis in Jurkat FADD-/- cells; AID 463075; Jurkat FADD-/- TNF necroptosis rescue, ATP luminescence, 24 h; 0 = TNF only, 100 = no-TNF cells; 0.068% of 220,000 active; activation (protection from cell death), % at 10 µM;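 active means activation, meaning protection from cell death, of at least 50% relative to plate controls; inactive means activation below 50%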;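 further: necroptosis triggered by 40 ng/mL TNF-alpha added together with compound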
RUNX1 CBFb TR: Runt-CBFb binding inhibition; shares compounds with Runt-CBFb FRET; AID 1502; inhibition, % at 20 µM; 20% of 480 active; TR-FRET RUNX1 Runt domain-CBFb binding; in the data active means inhibition above about 40%
YIC FRET counter: counter-screen for RanGTP-importin-beta inhibitors: YIC FRET probe | Purified YIC probe, intramolecular FRET ratio YFP/CFP | AID 435026 | 40% of 1,000 active | shares compounds with RanGTP-Impb inh | IC50, µM;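 active means fitted half-maximal inhibitory concentration no more than tenfold above the top dose tested; inconclusive means flat fit with 30 to 70% activity, or poor fit; inactive means half-maximal concentration beyond tenfold above the top dose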
* = called active by the depositor; ? = inconclusive; · = no result shown.

SMILES | Runt-SMMHC FRET | RanGTP-Impb inh | Runt-CBFb FRET | zVAD death inh | Hck-Nef inh | TNF necrop inh | RUNX1 CBFb TR | others
O=C(Nc1ccc2c(c1)OCCO2)Nc1ccc2c(c1)OCO2 | -0.4 | 1.8 | 1.2 | 0.9 | -3.8 | -1.9 | ·
CCOC(=O)c1cnc2ccc(C)cc2c1Sc1ccccc1 | 2.2 | 4.1 | -3.9 | 0.0 | 0.6 | -5.9 | ·
Cc1cc(C)nc(Sc2ncnc(N)c2[N+](=O)[O-])n1 | 14.3 | -0.8 | 58.5* | 1.8 | 8.1 | 5.7 | 23.0
COC(=O)C1=CN(Cc2ccc(C)cc2)C=C(C(=O)OC)C1c1cc(OC)c(OC)c(OC)c1 | · | 8.0 | · | · | · | · | ·
CN(C)c1nc(-c2cccs2)cc(C(F)(F)F)c1C#N | 92.2* | 72.9* | 53.1* | -0.4 | -0.7 | -0.5 | 23.5
CC(=O)N1CCc2c(sc(NC(=O)c3ccc4c(c3)OCCO4)c2C#N)C1 | 90.4* | 39.0* | 64.6* | 1.4 | 0.4 | -12.4 | -246.3 | YIC FRET counter=51.8*
COC(=O)C1=C(C)N=C2SC(C#N)=C(N)N2C1c1cccc(OC)c1 (stereo unspecified) | -30.8 | ? | -5.7 | 0.1 | -1.6 | -0.4 | ·
Cc1nnc(SCc2ccccc2CSc2nnc(C)s2)s1 | 0.6 | ? | -2.3 | -0.3 | 6.9 | 0.4 | ·
COCCN1C=C(C(=O)OC)C(c2cc(Br)c(OC)c(OC)c2)C(C(=O)OC)=C1 | 142.4* | 20.0* | 73.0* | -0.5 | 67.8* | -5.4 | 38.8 | YIC FRET counter=30.5*
COc1cccc(C(=O)NCC(=O)N2CCC3(CC2)NCCc2[nH]cnc23)c1OC | · | -5.0 | · | · | · | · | ·
CCOC(=O)C1=NOC(CNc2ncc(C(F)(F)F)cc2Cl)C1 (stereo unspecified) | 0.7 | 4.3 | -2.3 | 0.5 | 2.3 | -0.9 | ·
CCCC(C(=O)NC1CCCC1)N(C(=O)Cn1nnc(-c2ccc(C)o2)n1)c1ccccc1OC (stereo unspecified) | 2.6 | 0.1 | 53.1* | -0.4 | -0.3 | -2.0 | -15.4
CCN1C2=C(C(=O)CCC2)C(c2ccc(O)c(Br)c2)C2=C1CCCC2=O | 122.2* | 35.1* | 53.9* | -0.2 | 10.4 | -3.6 | 27.2 | YIC FRET counter=8.39*
Cc1cc(CNC(=O)COc2ccccc2)c2ccccc2n1 | -1.4 | 1.4 | 1.8 | 1.4 | 18.7 | 0.3 | ·
CN(C)S(=O)(=O)c1cccc(NC(=O)c2ccc(COc3ccccc3)cc2)c1 | · | -0.3 | · | · | · | · | ·
COc1ccc(S(=O)(=O)N(C)c2ccc(C(=O)Nc3cccnc3)cc2)cc1 | · | 0.2 | · | · | · | · | ·
O=C(O)C1Nc2ccc(Br)cc2C2C=CCC12 (stereo unspecified) | · | -6.5 | · | · | · | · | ·
Cc1cccn2c(=O)c3cc(C#N)c(=O)n(-c4c(C)n(C)n(-c5ccccc5)c4=O)c3nc12 | 48.6 | 2.4 | 14.4 | 1.6 | 10.0 | 0.9 | ·
CN(CCC#N)C(=O)COC(=O)c1c2c(nc3ccccc13)/C(=C/c1ccco1)CC2 | · | -80.5 | 73.6* | 1.8 | 5.6 | -0.9 | 62.6*
CCOCCCNC(=O)/C(C#N)=C/c1cc(Br)c(O)c(Br)c1 | 116.3* | 38.4* | 68.1* | -0.5 | 21.1 | -16.3 | -20.2 | YIC FRET counter=14.8*
CCc1ccc(S(=O)(=O)Nc2ccc(-c3nc4cccnc4s3)cc2)s1 | 147.8* | 39.5* | 80.3* | 8.1 | 7.5 | -0.1 | 17.2 | YIC FRET counter=9.71*
Cc1cc2c(c(=O)n1Cc1cccnc1)C(Cc1ccccc1)C(C#N)=C(N)O2 (stereo unspecified) | 85.5* | 36.3* | 57.8* | -0.2 | 1.0 | -1.6 | -21.1
CCSc1nnc(NC(=O)C2CCCN(S(=O)(=O)c3cnc[nH]3)C2)s1 (stereo unspecified) | 0.5 | -1.6 | 64.2* | 1.5 | 22.0 | -0.1 | -10.2
Nc1nc(Cl)cc(NCCc2ccccc2)n1 | -0.9 | 5.2 | 0.7 | 2.3 | 25.1 | -1.6 | ·
CCN(CC)S(=O)(=O)c1cccc(C(=O)OCC(=O)NC(C)c2ccccc2)c1 (stereo unspecified) | -0.4 | 2.4 | -2.7 | 5.2 | 25.3 | 0.5 | ·
SMILES | Runt-SMMHC FRET | RanGTP-Impb inh | Runt-CBFb FRET | zVAD death inh | Hck-Nef inh | TNF necrop inh | RUNX1 CBFb TR | others
C=CCn1c(N)c(C(=O)OCCC)c2nc3ccccc3nc21 | 118.8* | 21.2* | 69.0* | 0.4 | 35.8 | -4.8 | 16.0 | YIC FRET counter=>50
COc1ccc(S(=O)(=O)N2CC(O)C[C@H]2C(=O)OCC(=O)N2CCCCCC2)cc1 (stereo partly specified) | -0.8 | 6.7 | 0.5 | 0.1 | -37.6 | 0.8 | ·
COC(=O)c1ccccc1N/C=C1\CCc2c(c(C)nn2-c2ccccn2)C1=O | 63.0* | 35.9* | 53.5* | 0.1 | 20.1 | -4.4 | 50.6*
CC(C)(C)C(=O)CSc1ncccn1 | 41.5 | 5.4 | 58.2* | 2.3 | 21.3 | 3.0 | 69.6*
COc1ccccc1N1CCN(/N=C/c2cc(OC)c(O)c(OC)c2)CC1 | 47.0 | 4.4 | 59.4* | 0.1 | 2.2 | 0.5 | 35.3
Cc1cc(/C=N/NC(=O)c2ccc(O)cc2)c(C)n1CC(C)C | -3.2 | -1.4 | -0.8 | 1.9 | 3.1 | -0.7 | ·
CC(=O)c1cccc(Nc2nc(-c3ccccc3)nc3ccccc23)c1 | · | -4.8 | · | · | · | · | ·
CCCCn1c(NC(=O)c2ccc(Br)o2)c(S(=O)(=O)c2ccccc2)c2nc3ccccc3nc21 | 135.7* | 25.4* | 64.0* | -0.3 | 84.2* | -4.8 | 2.3 | YIC FRET counter=4.89*
CCCCCCc1cc2cc(C(=O)Nc3ccc(OC)cc3)c(=O)oc2cc1O | 102.5 | 40.7* | 65.3* | 6.2 | 28.0 | -2.2 | -12.4
Cc1cn2nc(N)c3ccccc3c2n1 | -0.6 | · | 0.5 | 3.1 | 0.4 | 3.2 | ·
CN(C)C=NC(=O)c1cc(C(=O)c2ccccc2Cl)c[nH]1 | -7.6 | 0.9 | -0.1 | 12.2 | -5.0 | -0.6 | ·
Nc1nnnn1/N=C/C=C/c1ccccc1 | -2.4 | -1.4 | -0.7 | 1.1 | -7.5 | 0.1 | ·
CCCCOC(=O)Nc1ccccc1C(N)=O | 116.3 | ? | 51.0* | 2.9 | 1.5 | 1.1 | 1.5
COc1ccccc1N1CCN(c2cc(=O)n(-c3ccccc3Cl)c(=O)[nH]2)CC1 | 4.3 | ? | -0.3 | 0.8 | 1.6 | -3.0 | ·
O=C(CSc1ncnc2ccccc12)c1cccs1 | 90.2* | 1.3 | 53.6* | 1.1 | 20.3 | 2.3 | -28.1
Cc1noc(C)c1C(=O)Nc1sc2c(c1C(N)=O)CCCCC2 | 26.1 | 3.6 | 24.7 | 0.3 | 9.8 | -1.5 | ·
CCOc1ccc(Nc2c3ccccc3nc3ccccc23)cc1 | 3.3 | 54.4* | 59.9* | 4.3 | -1.6 | -19.5 | 41.4* | YIC FRET counter=>50
Cc1ccc(N2C(=O)C(Cl)=C(N3CCOCC3)C2=O)cc1Cl | 53.6* | 0.5 | 64.8* | 1.2 | 33.0 | -1.4 | 19.8
